Laboratory results published in ChEMBL document CHEMBL4346658, “sp2-Iminosugar glycolipids as inhibitors of lipopolysaccharide-mediated human dendritic cell activation in vitro and of acute inflammation in mice in vivo” (Eur J Med Chem, 2019).
Active and inactive are the calls of the source.

Experiments:
Dendritic cell [1] = assay: Antiinflammatory activity in human dendritic cells assessed as CD14-TLR-4 co-localization at 100 uM incubated for 30 mins by DAPI staining based confocal microscopy; type: functional
How it was run: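 Monocyte-derived DCs (10^5 per chamber) on poly-L-lysine-coated chamber slides were treated for 30 min, then washed, fixed and permeabilized. They were stained with goat anti-TLR-4 (5 µg mL⁻¹) plus AF488 anti-goat, and anti-CD14-APC, with DAPI nuclei. Confocal imaging gave the Pearson CD14/TLR-4 colocalization coefficient per field of 15–20 cells, from two independent assays.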

Dendritic cell [2] = assay: Antiinflammatory activity in human dendritic cells assessed as reduction in LPS-induced TNFalpha production at 100 uM cotreated with LPS measured after 24 hrs by ELISA; type: functional, cell-based
How it was run: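 DCs came from human blood monocytes (Ficoll/Percoll) cultured 5 days with GM-CSF 50 ng ml⁻¹ and IL-4 10 ng ml⁻¹, in RPMI/10% FCS at 37 °C and 5% CO₂. Cells (10^5 per 200 µL) got E. coli K12 LPS (100 ng mL⁻¹) plus compound at the same time. After 24 h, supernatant TNF-α was measured by ELISA, with at least 3 donors and mean ± SEM.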

Dendritic cell [3] = assay: Antiinflammatory activity in human dendritic cells assessed as reduction in LPS-induced TNFalpha production at 100 uM pretreated with LPS for 30 mins followed by compound addition measured after 24 hrs by ELISA; type: functional, cell-based
How it was run: (§1)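 Monocyte-derived DCs (10^5 per 200 µL) were stimulated with ultrapure E. coli K12 LPS (100 ng mL⁻¹). Compound was added 0.5, 2, 4 or 6 h after LPS. TNF-α in the supernatant was measured by ELISA 24 h after stimulation, as mean ± SD of more than 3 independent assays.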

Dendritic cell [4] = assay: Antiinflammatory activity in human dendritic cells assessed as reduction in LPS-induced CD83 expression on cell surface at 100 uM pretreated with LPS upto 6 hrs followed by compound addition measured after 24 hrs by FACS analysis; type: functional, cell-based
Dendritic cell [5] = assay: Antiinflammatory activity in human dendritic cells assessed as reduction in LPS-induced CD86 expression on cell surface at 100 uM pretreated with LPS upto 6 hrs followed by compound addition measured after 24 hrs by FACS analysis; type: functional, cell-based
Dendritic cell [6] = assay: Antiinflammatory activity in human dendritic cells assessed as reduction in LPS-induced TNFalpha production at 100 uM pretreated with LPS up to 6 hrs followed by compound addition measured after 24 hrs by ELISA; type: functional, cell-based; how it was run: as §1
Dendritic cell [7] = assay: Antiinflammatory activity in human dendritic cells assessed as reduction in CD14 receptor cell surface expression at 100 uM incubated for 30 mins by flow cytometric analysis; type: functional, cell-based
How it was run: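 Monocyte-derived DCs (10^5 in 200 µL complete medium) were exposed for 30 min at 37 °C without LPS. They were then washed, held on ice, stained with anti-CD14-PE, and surface CD14 was read by flow cytometry.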

CCCCCCCCCCCCC#CC#CCCCCCCCCC(=O)NC(COCCC(=O)NCCOCCOCCOCCO[C@H]1O[C@H](CO)[C@@H](O)[C@H](O)[C@@H]1O)(COCCC(=O)NCCOCCOCCOCCO[C@H]1O[C@H](CO)[C@@H](O)[C@H](O)[C@@H]1O)COCCC(=O)NCCOCCOCCOCCO[C@H]1O[C@H](CO)[C@@H](O)[C@H](O)[C@@H]1O
inactive: inhibition (Dendritic cell [4]) | inhibition (Dendritic cell [5]) | inhibition (Dendritic cell [6])
active: Activity (Dendritic cell [1]) | inhibition (Dendritic cell [2]) | inhibition (Dendritic cell [3]) | inhibition (Dendritic cell [7])
